{"data": "Assay results collected from several papers", "HTR1A": "5-hydroxytryptamine receptor 1A (HTR1A, Homo sapiens, UniProt P08908)", "M-phase phosphoprotein 8 chromodomain": "M-phase phosphoprotein 8, chromodomain (Homo sapiens, UniProt Q99549)", "ESR1": "Estrogen receptor (ESR1, Homo sapiens, UniProt P03372)", "AChE": "AChE (Phlebotomus papatasi, UniProt M1F887)", "note": "Compare with care: the assays were run in different laboratories."}
{"Structure (SMILES)": "NCCc1c[nH]c2ccc(F)cc12", "target": "HTR1A", "test": "ligand displacement, radioligand", "quantity": "Ki", "value": "18 nM"}
{"Structure (SMILES)": "CCN(CCCC[C@H](NC(=O)[C@H](CC(C)C)NC(=O)[C@H](C)NC(=O)[C@H](CC1CCCCC1)NC(=O)c1cccnc1)C(=O)N[C@@H](CO)C(N)=O)C(C)C", "target": "M-phase phosphoprotein 8 chromodomain", "test": "cell-free assay, TR-FRET", "quantity": "IC50", "value": "1500 nM"}
{"Structure (SMILES)": "C[C@]1(O)CC[C@H]2[C@@H]3CCC4=CC(=O)CCC4=C3CC[C@@]21C", "target": "ESR1", "test": "reporter gene, agonist", "quantity": "EC50", "value": "4.23 µM"}
{"Structure (SMILES)": "C[C@]12CC[C@H]3[C@@H](CCC4=C[C@@H](O)CC[C@@H]43)[C@@H]1CC[C@@H]2O", "target": "ESR1", "test": "ligand displacement", "quantity": "IC50", "value": "134 nM"}
{"Structure (SMILES)": "CNC(=O)Oc1ccc2c(c1)[C@]1(C)CCN(C)[C@@H]1N2C", "target": "AChE", "test": "enzyme activity, inhibitor", "quantity": "IC50", "value": "9 nM"}
{"Structure (SMILES)": "CCN(CCCC[C@H](NC(=O)[C@H](C)NC(=O)[C@H](C)NC(=O)[C@H](Cc1ccccc1)NC(=O)c1cccnc1)C(=O)N[C@@H](CO)C(N)=O)C(C)C", "target": "M-phase phosphoprotein 8 chromodomain", "test": "cell-free assay, TR-FRET", "quantity": "IC50", "value": "3400 nM"}
{"Structure (SMILES)": "C=CC[N+](C)(C)c1ccc(CCC(=O)CCc2ccc([N+](C)(C)CC=C)cc2)cc1", "target": "AChE", "test": "enzyme activity, inhibitor", "quantity": "IC50", "value": "30 nM"}
{"Structure (SMILES)": "NCCc1c[nH]c2ccc(Cl)cc12", "target": "HTR1A", "test": "ligand displacement, radioligand", "quantity": "Ki", "value": "5.5 nM"}
